The text below walks through data of ChEMBL document CHEMBL1144630, “Indole derivatives as potent inhibitors of 5-lipoxygenase: design, synthesis, biological evaluation, and molecular modeling” (Bioorg Med Chem Lett, 2007).

Molecules are shown by their SMILES.

The target of assay [1] is T1, Polyunsaturated fatty acid 5-lipoxygenase (Rattus norvegicus) (UniProt P12527).
T1 sequence (whole entry): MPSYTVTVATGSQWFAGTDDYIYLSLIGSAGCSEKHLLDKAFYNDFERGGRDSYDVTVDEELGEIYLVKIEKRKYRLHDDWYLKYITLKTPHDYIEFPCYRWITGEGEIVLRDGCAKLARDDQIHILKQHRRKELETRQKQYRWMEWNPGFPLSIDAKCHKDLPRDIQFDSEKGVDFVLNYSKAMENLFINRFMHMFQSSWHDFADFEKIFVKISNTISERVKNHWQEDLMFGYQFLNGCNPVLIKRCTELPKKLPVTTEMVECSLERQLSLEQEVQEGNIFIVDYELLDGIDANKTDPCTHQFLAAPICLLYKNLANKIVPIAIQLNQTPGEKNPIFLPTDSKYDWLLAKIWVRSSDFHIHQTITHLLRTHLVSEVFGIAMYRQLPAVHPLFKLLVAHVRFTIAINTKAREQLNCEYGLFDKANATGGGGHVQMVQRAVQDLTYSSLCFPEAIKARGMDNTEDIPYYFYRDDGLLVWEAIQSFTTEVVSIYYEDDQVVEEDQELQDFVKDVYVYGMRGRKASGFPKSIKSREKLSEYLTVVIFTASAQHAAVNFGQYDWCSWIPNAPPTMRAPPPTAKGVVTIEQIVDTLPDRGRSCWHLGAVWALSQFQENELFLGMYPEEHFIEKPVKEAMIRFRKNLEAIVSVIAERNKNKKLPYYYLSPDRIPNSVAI
The settings on record: at 5 µM.

In assay [2] the target is T2, Polyunsaturated fatty acid 5-lipoxygenase (Rattus norvegicus, UniProt P12527).
T2 sequence (P12527 whole entry): T1 sequence (whole entry)
Nature of the assay: Inhibition of 5-LOX in rat peritoneal leukocytes. It counts as cell-based. The gist of the method: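 Cell-based 5-LOX assay in rat peritoneal leukocytes, quantified with a commercial kit. Selected compounds went on to concentration–response testing to derive IC50. Values are means of three determinations, each within 10% of the mean.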

A word on the inhibition: it is the share of the control response that was lost under treatment. A higher inhibition goes with a strong effect. As for `c1ccc(Cn2cc(CCCCN3CCOCC3)c3ccccc32)cc1`, the inhibition in assay [1] turned out to be 41.6%.

Molecule `Cc1ccc(Cn2cc(CC(=O)N3CCOCC3)c3ccccc32)cc1` showed an inhibition in assay [1] of 34.6%.

In general, IC50 refers to the point on the concentration scale where inhibition reaches its midpoint. The low end stands for inhibition by little substance, the high end for a need for much substance. As to `O=C(CCCc1cn(Cc2ccccc2)c2ccccc12)N1CCNCC1`, in assay [2], the IC50 turned out to be 850 nM. Further, in assay [1], the inhibition was 95.4%.

Take `O=C(CCCc1cn(Cc2ccccc2)c2ccccc12)N1CCOCC1`: the IC50 in assay [2] came to 74000 nM. This molecule returned an inhibition in assay [1] of 25.8%.

With `COc1ccc2c(c1)c(CCCC(=O)N1CCNCC1)c(C)n2Cc1ccccc1`, the inhibition in assay [1] worked out at 64.6%.

With `CS(=O)(=O)N1CCN(C(=O)CCCc2cn(Cc3ccccc3)c3ccccc23)CC1`, the inhibition in assay [1] amounted to 23.9%.

In turn, `COc1ccc2[nH]c(C)c(CCCC(=O)N3CCOCC3)c2c1` yielded an IC50 in assay [2] of 3160 nM. In addition, in assay [1], the inhibition came out at 72.9%.

In assay [1], `O=C(CCc1cn(Cc2ccc(Cl)c(Cl)c2)c2ccccc12)N1CCOCC1` came in with an inhibition of 38.5%.

`O=C(Cc1cn(C(=O)c2ccc(Cl)cc2)c2ccccc12)N1CCOCC1` registered an inhibition in assay [1] of 22.4%.

In the case of `COc1ccc2c(c1)c(CCCC(=O)N1CCOCC1)c(C)n2Cc1ccccc1`, the inhibition in assay [1] was 54.2%.

In assay [2], `O=C(CCCc1c[nH]c2ccccc12)N1CCOCC1` gave an IC50 of 2060 nM. This molecule returned an inhibition in assay [1] of 62.3%.

In assay [2], `COc1ccc2c(c1)c(CCCC(=O)N1CCOCC1)c(C)n2C(=O)c1ccc(Cl)cc1` gave an IC50 of 2250 nM. In assay [1], this molecule returned an inhibition of 70.2%.

Turning to `COc1ccc2c(c1)c(CCCC(=O)N1CCOCC1)c(C)n2Cc1ccc(C)cc1`, the inhibition in assay [1] was 26.4%.

The molecule `O=C(CCCc1cn(Cc2ccc(Cl)c(Cl)c2)c2ccccc12)N1CCOCC1` came in with an inhibition in assay [1] of 26.7%.

On to `CC(c1cc2ccccc2s1)N(O)C(N)=O` (stereo not drawn), for which the inhibition in assay [1] was found to be 86.9%.

Regarding `CC(C)(C)OC(=O)N1CCN(C(=O)CCCc2cn(Cc3ccccc3)c3ccccc23)CC1`, the inhibition in assay [1] turned out to be 38.2%.

Take `COc1ccc2[nH]c(C)c(CCCC(=O)N3CCN(C(=O)OC(C)(C)C)CC3)c2c1`: the inhibition in assay [1] is 71.2%.

Regarding `O=C(Cc1cn(C(=O)c2ccccc2)c2ccccc12)N1CCOCC1`, the inhibition in assay [1] is 21%.

In the case of `CC(C)(C)OC(=O)N1CCN(C(=O)CCCc2c[nH]c3ccccc23)CC1`, in assay [2], the IC50 is 740 nM. In assay [1], the inhibition is 84.1%.

As for `COC1(c2cc(F)cc(OCCc3cn(Cc4ccccc4)c4ccccc34)c2)CCOCC1`, in assay [1], the inhibition was 31.8%.

For the molecule `Cc1[nH]c2ccc(Cl)cc2c1CCCC(=O)N1CCOCC1`, it took 1330 nM to reach half-maximal inhibition in assay [2] (IC50). The molecule further yielded an inhibition in assay [1] of 71.3%.

Molecule `O=C(Cc1cn(Cc2ccc(Cl)c(Cl)c2)c2ccccc12)N1CCOCC1` had an IC50 in assay [2] of 870 nM. This molecule also gave an inhibition in assay [1] of 81.9%.

In turn, `O=C(CCCc1cn(C(=O)c2ccc(Cl)cc2)c2ccccc12)N1CCOCC1` displayed an inhibition in assay [1] of 32.4%.

`O=C(CCCc1cn(C(=O)c2ccccc2)c2ccccc12)N1CCOCC1` showed an inhibition in assay [1] of 58.2%.

As for `O=C(Cc1cn(Cc2ccccc2)c2ccccc12)N1CCOCC1`, the inhibition in assay [1] came out at 41.4%.

The molecule `COc1ccc2c(c1)c(CCCC(=O)N1CCN(C(=O)OC(C)(C)C)CC1)c(C)n2Cc1ccccc1` gave an inhibition in assay [1] of 51.5%.

In turn, `O=C(CCc1c[nH]c2ccccc12)N1CCOCC1` came in with an inhibition in assay [1] of 33%.

On to `Cc1c(CCCC(=O)N2CCOCC2)c2cc(Cl)ccc2n1Cc1ccccc1`, for which the IC50 in assay [2] was found to be 950 nM. This molecule also returned an inhibition in assay [1] of 80.2%.

For `COC1(c2cc(F)cc(OCCc3c[nH]c4ccccc34)c2)CCOCC1`, the IC50 in assay [2] is 2380 nM. In assay [1], this molecule had an inhibition of 64.2%.

On to `O=C(CCc1cn(Cc2ccccc2)c2ccccc12)N1CCOCC1`, for which, in assay [2], the IC50 was 3170 nM. The molecule also had an inhibition in assay [1] of 63.8%.

In the case of `O=C(Cc1c[nH]c2ccccc12)N1CCOCC1`, in assay [1], the inhibition worked out at 15.9%.

`Cc1c(CCCC(=O)N2CCOCC2)c2cc(Cl)ccc2n1Cc1ccc(Cl)cc1` yielded an inhibition in assay [1] of 37.9%.

`Cc1ccc(Cn2cc(CCC(=O)N3CCOCC3)c3ccccc32)cc1`: in assay [1], the inhibition was found to be 55.2%.

On to `COc1ccc2c(c1)c(CCCOc1cc(F)cc(C3(OC)CCOCC3)c1)c(C)n2Cc1ccccc1`, for which the inhibition in assay [1] was 46.5%.

In the case of `O=C(CCc1cn(C(=O)c2ccccc2)c2ccccc12)N1CCOCC1`, in assay [1], the inhibition is 23.4%.

In the case of `O=C(CCc1cn(C(=O)c2ccc(Cl)cc2)c2ccccc12)N1CCOCC1`, in assay [1], the inhibition amounted to 26%.

Consider `Cc1ccc(Cn2cc(CCCC(=O)N3CCOCC3)c3ccccc32)cc1`, for which, in assay [1], the inhibition is 33.9%.
